Measured values reported in ChEMBL document CHEMBL4043300, “2 H-1,2,3-Triazole-Based Dipeptidyl Nitriles: Potent, Selective, and Trypanocidal Rhodesain Inhibitors by Structure-Based Design” (J Med Chem, 2018).
Values after ≈ are worked out from the molar mass of the structure shown.

Legend:
Rhodesain = Rhodesain (Trypanosoma brucei rhodesiense, UniProt Q95PM0); assay: Inhibition of Trypanosoma brucei rhodesiense rhodesain using Cbz-Phe-Arg-AMC as substrate by fluorimetric method
Summary of the method: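 Fluorescence-based assay run at 25 °C in 50 mM sodium acetate pH 5.5 with 5 mM EDTA, 200 mM NaCl and 0.005% Brij35. IC50 values were converted to Ki with the Cheng-Prusoff equation. Values are the average of two measurements, each done in duplicate.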

[1] = Half life in C57BL/6J mouse at 0.8 mg/kg, iv as bolus dose by LC-MS/MS analysis; type: ADME, organism-based; conditions: in vivo
Summary of the method: (§1)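 Mice received intravenous compound in N-methylpyrrolidinone / 40% aqueous hydroxypropyl-γ-cyclodextrin (30/70). Blood was drawn into K₂EDTA at 5 min, 15 min, 30 min, 1, 2, 4 and 8 h, and plasma was separated at 3000 × g for 5 min at 4 °C and stored at -20 °C. Plasma levels were measured by LC–MS/MS, and parameters derived by non-compartmental analysis.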

Cytochrome P450 2C9 = Cytochrome P450 2C9 (Homo sapiens, UniProt P11712); assay: Inhibition of CYP2C9 in human liver microsomes using MFC as substrate by fluorescence assay; type: ADME
Summary of the method: (§2)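 Human liver microsomes with CYP-selective substrate metabolism reactions for 2C9, 2D6 and 3A4.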

Cytochrome P450 2D6 = Cytochrome P450 2D6 (Homo sapiens, UniProt P10635); assay: Inhibition of CYP2D6 in human liver microsomes using AMMC as substrate by fluorescence assay; type: ADME; summary of the method: as §2
L6 = assay: Cytotoxicity against rat L6 cells after 72 hrs by Alamar blue assay; type: cell-based; conditions: L6, 72 h
Summary of the method: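 Rat skeletal myoblast L6 cells in an Alamar Blue growth-inhibition assay. Value is the mean of at least 2 measurements.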

[2] = Clearance in C57BL/6J mouse at 0.8 mg/kg, iv as bolus dose by LC-MS/MS analysis; type: ADME, organism-based; conditions: in vivo; summary of the method: as §1
[3] = Intrinsic clearance in human liver microsomes at 2 uM after 30 mins in presence of NADPH by LC-MS/MS method; type: ADME, microsome; conditions: read-out: CLH
Procathepsin L = Procathepsin L (Homo sapiens, UniProt P07711); assay: Inhibition of human CatL using Cbz-Phe-Arg-AMC as substrate measured over 30 mins by fluorimetric method
Summary of the method: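 Human cathepsin L in a fluorimetric assay in 50 mM Tris pH 6.5, 5 mM EDTA, 200 mM NaCl, 0.005% Brij35 at 25 °C. Ki was calculated from IC50 by Cheng-Prusoff. Value is the average of two measurements, each in duplicate.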

[4] = Volume of distribution at steady state in C57BL/6J mouse at 0.8 mg/kg, iv as bolus dose by LC-MS/MS analysis; type: ADME, organism-based; conditions: in vivo, read-out: Vdss; summary of the method: as §1
[5] = Intrinsic clearance in mouse liver microsomes at 2 uM after 30 mins in presence of NADPH by LC-MS/MS method; type: ADME, microsome; conditions: read-out: CLH
[6] = system: Trypanosoma brucei rhodesiense; assay: Antitrypanosomal activity against bloodstream form of Trypanosoma brucei rhodesiense STIB 900 assessed as parasite growth inhibition after 72 hrs by Alamar blue assay; type: functional; conditions: STIB 900, 72 h
Summary of the method: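 Standard 72 h growth-inhibition assay with STIB 900 bloodstream trypomastigotes and Alamar Blue read-out. Value is the mean of at least 2 measurements.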

Cytochrome P450 3A4 = Cytochrome P450 3A4 (Homo sapiens, UniProt P08684); assay: Inhibition of CYP3A4 in human liver microsomes using DBF as substrate by fluorescence assay; type: ADME; summary of the method: as §2
[7] = system: Trypanosoma brucei rhodesiense; assay: Antitrypanosomal activity against bloodstream form of Trypanosoma brucei rhodesiense STIB 900 infected in NMRI mouse assessed as reduction of parasitemia at 50 mg/kg, po administered for 3 consecutive days starting 1 day post infection measured at 24 hrs post last dose relative to control; type: functional; parameters: scale not given: the % may be the effect or the level left
Summary of the method: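 Female mice infected with STIB900 were dosed orally at 50 mg/kg/day on three consecutive days, starting 1 day post-infection. Compound was in 100% DMSO diluted 10-fold in distilled water, given at 0.1 mL/10 g. Tail-blood parasitaemia was measured 24 h after the last dose versus 4 untreated infected controls. Values are means of 2 mice.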

[8] = Unbound fraction in human plasma; type: ADME, cell-free
[9] = Selectivity index, ratio of Ki for human CatL to Ki for Trypanosoma brucei rhodesiense rhodesain
Summary of the method: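 Ki(hCatL)/Ki(RD). Fluorimetric assays at 25 °C: RD in 50 mM sodium acetate pH 5.5; hCatL in 50 mM Tris pH 6.5; both buffers with 5 mM EDTA, 200 mM NaCl, 0.005% Brij35. Ki derived from IC50 by Cheng-Prusoff. Each value is the mean of two measurements, each done in duplicate.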

[10] = Permeability of the compound after 15 hrs by PAMPA; type: physicochemical; conditions: read-out: permeability
[11] = Solubility of the compound at pH 6.5 by LYSA; type: physicochemical; conditions: buffer
Summary of the method: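 Lyophilization solubility assay at pH 6.5.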

[12] = Selectivity index, ratio of IC50 for rat L6 cells to IC50 for bloodstream form of Trypanosoma brucei rhodesiense STIB 900; type: toxicity; conditions: read-out: Ratio IC50
Summary of the method: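 Ratio of L-6 rat skeletal myoblast IC50 to T. b. rhodesiense STIB 900 bloodstream trypomastigote IC50, both from Alamar Blue growth-inhibition assays. Each IC50 is the mean of at least 2 measurements.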

[13] = Volume of distribution at steady state in C57BL/6J mouse at 1.3 mg/kg, iv as bolus dose by LC-MS/MS analysis; type: ADME, organism-based; conditions: in vivo, read-out: Vdss; summary of the method: as §1
[14] = Clearance in C57BL/6J mouse at 1.3 mg/kg, iv as bolus dose by LC-MS/MS analysis; type: ADME, organism-based; conditions: in vivo; summary of the method: as §1
[15] = Half life in C57BL/6J mouse at 1.3 mg/kg, iv as bolus dose by LC-MS/MS analysis; type: ADME, organism-based; conditions: in vivo; summary of the method: as §1
[16] = Octanol-water intrinsic distribution co-efficient, log D of the compound at 100 uM at pH 7.4 after 16 to 22 hrs by CAMDIS assay; type: physicochemical
Summary of the method: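 Octanol/aqueous buffer (pH 7.4) intrinsic distribution coefficient measured in the CAMDIS carrier-mediated distribution system.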

[17] = system: Trypanosoma brucei rhodesiense; assay: Antitrypanosomal activity against bloodstream form of Trypanosoma brucei rhodesiense STIB 900 assessed as parasite growth inhibition after 24 hrs by Alamar blue assay; type: functional; conditions: STIB 900, 24 h
Summary of the method: (§3)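 Bloodstream STIB 900 trypomastigotes, 1x10⁴ per well, exposed to eleven 3-fold serial dilutions at 37 °C/5% CO₂ for the stated pulse time. Parasites were then pelleted and washed four times, and an aliquot was regrown 72 h drug-free in triplicate plates. Resazurin was added for 2–4 h, fluorescence read at ex 536/em 588 nm, and IC50 taken by linear regression of sigmoidal curves. Melarsoprol served as control.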

[18] = system: Trypanosoma brucei rhodesiense; assay: Antitrypanosomal activity against bloodstream form of Trypanosoma brucei rhodesiense STIB 900 assessed as parasite growth inhibition after 2 hrs by Alamar blue assay; type: functional; conditions: STIB 900, 2 h; summary of the method: as §3
[19] = system: Trypanosoma brucei rhodesiense; assay: Antitrypanosomal activity against bloodstream form of Trypanosoma brucei rhodesiense STIB 900 assessed as parasite growth inhibition after 48 hrs by Alamar blue assay; type: functional; conditions: STIB 900, 48 h; summary of the method: as §3
[20] = system: Trypanosoma brucei rhodesiense; assay: Antitrypanosomal activity against bloodstream form of Trypanosoma brucei rhodesiense STIB 900 assessed as parasite growth inhibition after 6 hrs by Alamar blue assay; type: functional; conditions: STIB 900, 6 h; summary of the method: as §3
MDR1 (P-gp) = assay: Efflux ratio of permeability across pig LLC-PK1 cells expressing human MDR1 at 1 uM after 3.5 hrs by LC-MS/MS analysis; type: ADME, cell-based, Sus scrofa
Summary of the method: (§4)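 LLC-PK1 monolayers stably transfected with human MDR1 or mouse Mdr1a, grown in Medium 199/10% FCS with colchicine on permeable inserts and used day 4 after seeding. 1 μM compound added apical or basolateral; transport run in both directions in triplicate, 37 °C, 5% CO₂. Donor and receiver sampled at 3.5 h, quantified by LC–MS/MS. Lucifer yellow checked monolayer tightness.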

[21] = system: Trypanosoma brucei rhodesiense; assay: Antitrypanosomal activity against bloodstream form of Trypanosoma brucei rhodesiense STIB 900 assessed as parasite growth inhibition after 16 hrs by Alamar blue assay; type: functional; conditions: STIB 900, 16 h; summary of the method: as §3
Mdr1a (P-gp) = assay: Efflux ratio of permeability across pig LLC-PK1 cells expressing mouse Mdr1a at 1 uM after 3.5 hrs by LC-MS/MS analysis; type: ADME, cell-based, Sus scrofa; summary of the method: as §4

Sequence of Cytochrome P450 2C9 (P11712 whole entry): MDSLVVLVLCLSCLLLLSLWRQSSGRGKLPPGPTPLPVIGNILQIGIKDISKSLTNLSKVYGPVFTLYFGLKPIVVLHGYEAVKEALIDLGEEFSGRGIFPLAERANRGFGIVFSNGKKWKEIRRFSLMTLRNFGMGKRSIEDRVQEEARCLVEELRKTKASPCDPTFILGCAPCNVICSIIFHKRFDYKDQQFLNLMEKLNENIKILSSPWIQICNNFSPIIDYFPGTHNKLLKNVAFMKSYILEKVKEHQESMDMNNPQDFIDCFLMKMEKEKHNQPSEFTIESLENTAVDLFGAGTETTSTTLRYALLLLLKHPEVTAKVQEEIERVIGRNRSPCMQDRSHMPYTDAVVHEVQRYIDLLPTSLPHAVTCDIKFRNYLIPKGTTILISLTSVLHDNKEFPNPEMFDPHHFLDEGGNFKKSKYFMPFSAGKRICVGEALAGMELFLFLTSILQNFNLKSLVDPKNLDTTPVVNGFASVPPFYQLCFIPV
Sequence of Cytochrome P450 3A4 (P08684 whole entry): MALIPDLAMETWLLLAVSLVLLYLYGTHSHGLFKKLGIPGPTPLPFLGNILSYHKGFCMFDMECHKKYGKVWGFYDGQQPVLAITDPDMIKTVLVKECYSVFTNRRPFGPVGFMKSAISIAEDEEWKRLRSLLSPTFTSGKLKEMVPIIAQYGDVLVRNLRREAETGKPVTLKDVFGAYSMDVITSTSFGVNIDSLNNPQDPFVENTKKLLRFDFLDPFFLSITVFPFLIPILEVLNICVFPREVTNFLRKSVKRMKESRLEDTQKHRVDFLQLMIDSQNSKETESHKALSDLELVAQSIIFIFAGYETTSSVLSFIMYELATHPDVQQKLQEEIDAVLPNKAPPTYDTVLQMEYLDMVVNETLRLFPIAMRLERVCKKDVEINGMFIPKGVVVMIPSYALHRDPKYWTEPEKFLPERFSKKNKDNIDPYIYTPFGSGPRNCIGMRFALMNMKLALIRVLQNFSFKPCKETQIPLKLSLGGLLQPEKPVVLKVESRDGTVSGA
Sequence of Procathepsin L (P07711 whole entry): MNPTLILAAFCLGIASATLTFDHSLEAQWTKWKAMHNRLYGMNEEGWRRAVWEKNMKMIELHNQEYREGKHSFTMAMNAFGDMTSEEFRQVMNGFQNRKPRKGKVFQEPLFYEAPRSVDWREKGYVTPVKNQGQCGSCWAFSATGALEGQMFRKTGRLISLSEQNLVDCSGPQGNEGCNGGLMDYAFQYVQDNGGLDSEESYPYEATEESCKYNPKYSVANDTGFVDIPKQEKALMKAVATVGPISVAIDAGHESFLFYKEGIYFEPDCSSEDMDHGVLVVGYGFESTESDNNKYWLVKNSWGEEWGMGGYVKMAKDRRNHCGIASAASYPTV
Sequence of Cytochrome P450 2D6 (P10635 whole entry): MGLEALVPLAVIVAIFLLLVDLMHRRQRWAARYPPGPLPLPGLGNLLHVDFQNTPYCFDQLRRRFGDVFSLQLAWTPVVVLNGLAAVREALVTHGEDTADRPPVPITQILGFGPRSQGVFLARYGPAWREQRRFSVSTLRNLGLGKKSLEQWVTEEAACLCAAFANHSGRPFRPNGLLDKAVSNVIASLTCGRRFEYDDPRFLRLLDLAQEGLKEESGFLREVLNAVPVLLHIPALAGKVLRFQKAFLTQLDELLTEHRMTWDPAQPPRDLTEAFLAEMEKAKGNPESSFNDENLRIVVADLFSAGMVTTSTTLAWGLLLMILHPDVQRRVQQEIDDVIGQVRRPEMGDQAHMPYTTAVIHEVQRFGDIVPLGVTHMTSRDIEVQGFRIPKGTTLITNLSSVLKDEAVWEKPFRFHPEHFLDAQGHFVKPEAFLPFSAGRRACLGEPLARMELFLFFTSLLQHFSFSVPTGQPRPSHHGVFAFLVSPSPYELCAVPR
Sequence of Rhodesain (Q95PM0 whole entry): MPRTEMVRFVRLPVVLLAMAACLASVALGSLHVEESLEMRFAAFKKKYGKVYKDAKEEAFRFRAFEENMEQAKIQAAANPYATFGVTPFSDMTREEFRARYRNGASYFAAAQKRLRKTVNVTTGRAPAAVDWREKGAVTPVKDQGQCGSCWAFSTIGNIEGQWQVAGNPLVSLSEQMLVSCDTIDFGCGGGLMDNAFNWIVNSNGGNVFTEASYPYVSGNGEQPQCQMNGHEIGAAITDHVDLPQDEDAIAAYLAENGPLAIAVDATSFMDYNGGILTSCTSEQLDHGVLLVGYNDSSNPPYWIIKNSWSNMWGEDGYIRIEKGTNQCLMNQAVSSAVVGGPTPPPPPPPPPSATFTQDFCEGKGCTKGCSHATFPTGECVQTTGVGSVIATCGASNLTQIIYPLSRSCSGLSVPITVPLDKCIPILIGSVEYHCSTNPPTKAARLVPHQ

Row | Compound | Ki (Rhodesain) | IC50 (Cytochrome P450 2C9) | IC50 (Cytochrome P450 2D6) | IC50 (L6) | microsomal CLint at 2 µM [3] | Ki (Procathepsin L) | microsomal CLint at 2 µM [5] | IC50 [6] | IC50 (Cytochrome P450 3A4) | Activity [7] | Ratio Ki [9] | Papp at 15 h [10] | solubility [11] | selectivity ratio [12] | Vd [13] | clearance [14] | half-life [15] | also measured
1 | N#CC1(NC(=O)[C@H](Cc2ccc(OC(F)(F)F)c(Cl)c2)NC(=O)c2cnn(-c3ccc(F)nc3)n2)CC1 | 14 nM | 11000 nM | 1000 nM | 6990 nM | < 10 µL/min/mg | 143 nM | < 10 µL/min/mg | 6 nM | 47000 nM | 40.8% | 10 | 0.291 ×10⁻⁶ cm/s | 0.5 µg/mL (≈ 0.93 µM) | 1170 | – | – | – | half-life [1]: 1.42 h; clearance [2]: 10.2 mL/min/kg; Vd [4]: 1.2 L/kg; fraction unbound [8]: 0.0148
2 | CC(C)(C)n1ncc(C(=O)N[C@@H](Cc2ccc(OC(F)(F)F)c(Cl)c2)C(=O)NC2(C#N)CC2)n1 | 31 nM | 5000 nM | 500 nM | 7630 nM | < 10 µL/min/mg | 8 nM | 17 µL/min/mg | 4 nM | > 50000 nM | – | 0.3 | 2.86 ×10⁻⁶ cm/s | 0.9 µg/mL (≈ 1.8 µM) | 1900 | 1.7 L/kg | 17 mL/min/kg | 1.3 h | logD at 100 µM [16]: 4.87
3 | N#CC1(NC(=O)[C@H](Cc2ccc(Cl)c(Cl)c2)NC(=O)c2cnn(-c3ccc(F)cc3)n2)CC1 | 2 nM | 4000 nM | 5000 nM | 9670 nM | < 10 µL/min/mg | 131 nM | < 10 µL/min/mg | 7 nM | > 50000 nM | 47.2% | 66 | 1.07 ×10⁻⁶ cm/s | < 0.3 µg/mL | 1390 | < 2.5 L/kg | < 4.6 mL/min/kg | > 6.4 h | –
4 | N#CC1(NC(=O)[C@H](Cc2ccc(OC(F)(F)F)c(Cl)c2)NC(=O)c2cnn(-c3ccc(F)cc3)n2)CC1 | 7.4 nM | 9000 nM | 3000 nM | 18800 nM | < 10 µL/min/mg | 266 nM | < 10 µL/min/mg | 9 nM | > 50000 nM | – | 36 | – | < 0.3 µg/mL | 2090 | – | – | – | IC50 [17]: 450 nM; IC50 [18]: > 1000 nM; IC50 [19]: 64 nM; IC50 [20]: > 1000 nM; efflux ratio at 3.5 h, 1 µM (MDR1 (P-gp)): 6; IC50 [21]: > 1000 nM; efflux ratio at 3.5 h, 1 µM (Mdr1a (P-gp)): 20
